Several values for one entry are separate records, joined by “and”; a condition that tells them apart may be missing. Equal entries are not always repeated. Entries after “also recorded” stand apart in the source; their conditions may differ. Where two headings read alike, the source gives them in different places.
Key:
[1] = test system: K562 cells; assay: MTT cytotoxicity assay in K562 cells; type: cell-based; details: read-out: K562- IC50
Procedure, shortened: (§1)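 Cells were grown in suspension in RPMI 1640 with 10% FBS and penicillin/streptomycin/amphotericin B at 37 °C under 5% CO2. They were seeded at ~5×10^3 cells/well, kept overnight, then exposed to test compounds diluted in DMSO for 48 h. Cells were pelleted (300 g, 4 °C, 5 min) and washed twice in phosphate buffer. MTT (5 mg/ml stock) was added for 4 h at 37 °C, formazan dissolved in DMSO, and A570 read. Triplicate; IC50 given as mean±SD.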

[2] = test system: CEM cells; assay: MTT cytotoxicity assay in CEM cells; type: cell-based; details: read-out: CEM- IC50, 48 h, Mean±SD, n=3
Procedure, shortened: as §1

[3] = biological target: HDAC4 (Homo sapiens, UniProt P56524); assay: HDAC enzyme activity assay, HDAC4; type: biochemical
Chain of HDAC4 (P56524 655-1084 limits assumed): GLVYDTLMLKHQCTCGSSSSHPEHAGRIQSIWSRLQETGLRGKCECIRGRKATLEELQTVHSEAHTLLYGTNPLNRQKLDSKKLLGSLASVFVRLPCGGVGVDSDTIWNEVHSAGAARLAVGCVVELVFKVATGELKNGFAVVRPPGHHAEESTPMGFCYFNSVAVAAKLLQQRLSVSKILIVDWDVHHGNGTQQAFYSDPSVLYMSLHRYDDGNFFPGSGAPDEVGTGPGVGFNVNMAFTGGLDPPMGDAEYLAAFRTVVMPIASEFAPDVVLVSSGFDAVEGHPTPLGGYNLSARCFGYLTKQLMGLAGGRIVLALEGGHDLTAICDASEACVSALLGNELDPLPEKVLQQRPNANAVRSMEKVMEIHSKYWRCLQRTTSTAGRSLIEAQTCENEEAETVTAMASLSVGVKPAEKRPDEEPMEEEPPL
Procedure, shortened: (§2)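 Enzymes were recombinant: HDAC8, and the codon-optimised human HDAC4 catalytic domain (pET14b). Serial inhibitor dilutions in 25 mM Tris-HCl, 75 mM KCl, 0.001% Pluronic F-127, pH 8.0 were pre-incubated with enzyme for 1 h at 30 °C. Reaction ran 60 min at 30 °C with 20 μM Boc-Lys(trifluoroacetyl)-AMC and was stopped with 1.7 μM SATFMK. Trypsin (0.4 mg/ml) released AMC; fluorescence read at Ex 350/Em 450 nm. Triplicate; IC50 from dose-response curves.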

[4] = biological target: T1, HDAC8 (Homo sapiens, UniProt Q9BY41); assay: HDAC enzyme activity assay, HDAC8; type: biochemical; details: for HDAC-8 relative enzyme activity: primary screening at 50 μM
T1 sequence (Q9BY41 1-377): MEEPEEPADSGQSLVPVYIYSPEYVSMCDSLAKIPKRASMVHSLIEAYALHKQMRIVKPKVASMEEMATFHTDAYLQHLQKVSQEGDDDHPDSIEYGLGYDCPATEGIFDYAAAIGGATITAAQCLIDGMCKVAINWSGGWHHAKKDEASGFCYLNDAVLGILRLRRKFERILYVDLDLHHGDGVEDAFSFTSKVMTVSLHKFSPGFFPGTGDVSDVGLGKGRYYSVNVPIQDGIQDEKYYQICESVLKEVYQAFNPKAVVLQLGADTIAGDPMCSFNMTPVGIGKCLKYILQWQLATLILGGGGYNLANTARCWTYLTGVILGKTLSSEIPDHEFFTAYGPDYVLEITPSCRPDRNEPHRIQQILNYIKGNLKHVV
Procedure, shortened: as §2

[5] = test system: GLUT5; type: cell-based, human; details: up to 100 μM
Procedure, shortened: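 Uses hexose-transporter-null VW4000 yeast expressing human GLUT5, cultured at 30 °C and 180 rpm. Cells were grown one day in YEP/2% maltose with G418, then 1–2 days in YEP/2% fructose starting from OD600 ~0.5. Washed cells in PBS pH 7.4 (OD600 ~10) took up 10 mM C14-fructose for 10 min. Uptake was stopped with ice-cold KPi/LiCl quench buffer pH 5.5, then filtered and scintillation-counted. Controls were 1% DMSO and 100 μM MSNBA. Screening was at 100 μM; three independent measurements.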

[6] = biological target: T2, GLUT1 (Homo sapiens, UniProt P11166); type: cell-based; details: for IC50: GLUT1 IC50, hxt0 yeast cells expressing GLUT1, 5 mM C14-glucose, 10 minutes; for decrease of relative transport activity of GLUT1: primary screen, 100 μM compound
T2 sequence (P11166 1-492): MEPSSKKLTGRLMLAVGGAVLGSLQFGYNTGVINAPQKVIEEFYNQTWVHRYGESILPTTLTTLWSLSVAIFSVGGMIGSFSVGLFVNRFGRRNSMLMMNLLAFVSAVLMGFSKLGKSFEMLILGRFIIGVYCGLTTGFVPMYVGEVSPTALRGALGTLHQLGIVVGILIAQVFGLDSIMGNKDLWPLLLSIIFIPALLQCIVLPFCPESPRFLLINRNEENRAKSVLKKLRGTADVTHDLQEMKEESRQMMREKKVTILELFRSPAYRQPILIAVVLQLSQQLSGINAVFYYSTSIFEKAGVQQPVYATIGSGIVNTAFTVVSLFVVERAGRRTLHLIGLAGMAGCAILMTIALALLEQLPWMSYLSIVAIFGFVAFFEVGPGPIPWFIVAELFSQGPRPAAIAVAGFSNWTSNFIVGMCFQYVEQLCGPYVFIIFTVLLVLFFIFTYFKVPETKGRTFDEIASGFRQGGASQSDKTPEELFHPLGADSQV
Procedure, shortened: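 VW4000fgy1 hxt0 yeast carrying human GLUT1 were grown at 30 °C: first in SC-uracil/2% maltose for 2–3 days, then 1–2 days in SC-uracil/2% glucose from OD600 ~0.5. Cells were resuspended in PBS pH 7.4 at OD600 ~10 and given 5 mM C14-glucose for 10 min. Uptake was quenched with ice-cold buffer pH 5.5, filtered, and counted. Controls: 1% DMSO and 200 μM phloretin.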

[7] = biological target: T3, GLUT4 (Homo sapiens, UniProt P14672); type: cell-based
T3 sequence (P14672 1-509): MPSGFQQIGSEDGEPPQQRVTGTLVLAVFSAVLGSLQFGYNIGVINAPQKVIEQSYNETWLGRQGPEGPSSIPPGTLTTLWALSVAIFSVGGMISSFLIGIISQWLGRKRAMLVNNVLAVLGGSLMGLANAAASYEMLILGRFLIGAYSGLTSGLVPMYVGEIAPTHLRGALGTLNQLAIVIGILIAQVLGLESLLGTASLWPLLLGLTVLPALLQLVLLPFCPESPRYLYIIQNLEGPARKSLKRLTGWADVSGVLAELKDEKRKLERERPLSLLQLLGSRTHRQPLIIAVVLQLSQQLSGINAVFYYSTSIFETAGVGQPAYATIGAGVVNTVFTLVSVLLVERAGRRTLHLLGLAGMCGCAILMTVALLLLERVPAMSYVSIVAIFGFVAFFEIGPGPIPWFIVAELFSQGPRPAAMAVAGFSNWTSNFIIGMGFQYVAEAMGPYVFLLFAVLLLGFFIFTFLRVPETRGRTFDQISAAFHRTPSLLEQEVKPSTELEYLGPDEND
Procedure, shortened: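 VW4000fgy1erg4 hxt0 yeast expressing human GLUT4 were cultured at 30 °C, first in SC-uracil/1% maltose and then in SC-uracil/0.2% glucose from OD600 ~0.5. Cells in PBS pH 7.4 (OD600 ~10) were fed 5 mM C14-glucose for 10 min. The reaction was quenched in ice-cold buffer pH 5.5, then filtered and scintillation-counted. Vehicle control was 1% DMSO; 200 μM phloretin served as positive control.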

SMILES | IC50 ([1]; MTT, 48 h, Mean±SD, n=3) | IC50 [2] | IC50 ([1]; Homo sapiens, K562, 48 h) | further results
O=C(CN1C(=O)SC(=Cc2ccc(F)cc2F)C1=O)Nc1ccc(Cl)cc1C(F)(F)F [Compound G7, N-(4-Chloro-2-trifluoromethylphenyl)-2-[5-(2,4-difluorobenzylidene)-2,4-dioxothiazolidin-3-yl] acetamide] | 36.8 ± 1.77 µM | 40.4 ± 2.94 µM | – | –
O=C(CN1C(=O)SC(=Cc2ccc(F)cc2)C1=O)Nc1ccc(Cl)cc1C(F)(F)F [Compound G9, N-(4-Chloro-2-trifluoromethylphenyl)-2-[5-(4-fluorobenzylidene)-2,4-dioxothiazolidin-3-yl]acetamide] | – | – | 43.6 ± 2.23 µM | IC50 [3]: > 50 µM; IC50 [4]: 45 ± 5 µM; HDAC-8 relative enzyme activity [4]: < 50%
CC(=O)O[C@H]1C(=O)[C@@]2(C)[C@H]([C@H](OC(=O)c3ccccc3)[C@]3(O)C[C@H](OC(=O)[C@H](O)[C@@H](NC(=O)c4ccccc4)c4ccccc4)C(C)=C1C3(C)C)[C@]1(OC(C)=O)CO[C@@H]1C[C@@H]2O [Paclitaxel, reference compound] | – | – | 0.29 ± 0.15 µM | –
O=C(CN1C(=O)SC(=Cc2ccccc2)C1=O)Nc1nc2c(Cl)cccc2s1 [Compound G17, 2-(5-benzylidene-2,4-dioxothiazolidin-3-yl)-N-(4-chlorobenzo[d]thiazol-2-yl)acetamide] | – | – | 79 ± 3.66 µM | GLUT5 inhibition, result in words [5]: neither G16 nor G17 altered the transport activity of GLUT5; IC50 [6]: 12.6 ± 1.2 µM; decrease of relative transport activity of GLUT1 [6]: > 50%; GLUT1 inhibition, result in words ([6]; up to 100 μM): selective inhibitor of GLUT1
Cc1ccc(C=C2SC(=O)N(CC(=O)Nc3ccc(F)cc3F)C2=O)cc1C [Compound G4, N-[2,4-Difluorophenyl)-2-[5-(3,4-dimethylbenzylidene)-2,4-dioxothiazolidin-3-yl]acetamide] | – | – | > 50 µM | –
O=C(CN1C(=O)SC(=Cc2ccc(F)cc2F)C1=O)Nc1ccc(F)cc1F [Compound G8, 2-[5-(2,4-Difluorobenzylidene)-2,4-dioxothiazolidin-3-yl]-N-(2,4-diflurophenyl)acetamide] | 34.5 ± 3.01 µM | 4.77 ± 1.51 µM | – | –
Cc1ccc(C=C2SC(=O)N(CC(=O)Nc3ccc(F)cc3F)C2=O)cc1 [Compound G12, N-(2,4-Difluoropheyl)-2-[5-(4-methylbenzylidene)-2,4-dioxothiazolidin-3-yl]acetamide] | > 50 µM | 9.93 ± 2.03 µM | – | –
O=C(CN1C(=O)SC(=Cc2ccc(F)cc2)C1=O)Nc1cccc(C(F)(F)F)c1 [Compound G16, 2-(5-(4-fluorobenzylidene)-2,4-dioxothiazolidin-3-yl)-N-(3-(trifluoromethyl)phenyl)acetamide] | – | – | 23.5 ± 1.94 µM | IC50 [7]: 21.6 ± 4.5 µM; decrease of relative transport activity of GLUT4 ([7]; primary screen, 100 μM compound): > 50%; GLUT5 inhibition, result in words [5]: did not affect GLUT5; also recorded: neither G16 nor G17 altered the transport activity of GLUT5; IC50 [6]: 26.6 µM and 26.8 µM; decrease of relative transport activity of GLUT1 [6]: > 50%
O=C(CN1C(=O)SC(=Cc2ccccc2)C1=O)Nc1ccc(F)cc1F [Compound G14, 2-[5-Benzylidene-2,4-dioxothiazolidin-3-yl]-N-(2,4-difluorophenyl)acetamide] | – | – | > 50 µM | –
O=C(CN1C(=O)SC(=Cc2ccc(Cl)cc2)C1=O)Nc1ccc(F)cc1F [Compound G6, 2-[5-(4-Chlorobenzylidene)-2,4-dioxothiazolidin-3-yl]-N-(2,4-diflurophenyl)acetamide] | 48.2 ± 1.23 µM | 39.3 ± 2.68 µM | – | IC50 ([3]; read-out: HDAC4 IC50, Means ±SD, n=3): > 50 µM; HDAC-8 relative enzyme activity [4]: < 50%; IC50 ([4]; read-out: HDAC8 IC50, Means ±SD, n=3): 49 ± 5 µM
O=C(CN1C(=O)SC(=Cc2ccc(Br)cc2)C1=O)Nc1ccc(F)cc1F [Compound G2, 2-[5-(4-Bromobenzylidene)-2,4-dioxo-thiazolidin-3-yl]-N-(2,4-diflurophenyl)acetamide] | > 50 µM | 47.7 ± 2.12 µM | – | –
O=C(CN1C(=O)SC(=Cc2ccc(F)cc2)C1=O)Nc1ccc(F)cc1F [Compound G10, N-(2,4-Difluoropheyl)-2-[5-(4-fluoro-benzylidene)-2,4-dioxothiazolidin-3-yl]acetamide] | 45.4 ± 1.13 µM | 27.4 ± 3.06 µM | – | –
CCc1ccc(CCOc2ccc(CC3SC(=O)NC3=O)cc2)nc1 (stereo not drawn) [Pioglitazone, reference compound] | – | – | 32 ± 3.66 µM | –
O=C(CN1C(=O)SC(=Cc2ccc(F)cc2F)C1=O)Nc1cccc(C(F)(F)F)c1 [Compound G15, 2-(5-(2,4-difluorobenzylidene)-2,4-dioxothiazolidin-3-yl)-N-(3-(trifluoromethyl)phenyl) acetamide] | > 50 µM | 17.3 ± 1.16 µM | – | –

Reference: publication PMC9398548 (European journal of pharmaceutical sciences : official …, 2020)
